Measurements from different studies.
Lines come from different studies, so protocols differ.
Cell line: HepG2
Effect on: cell growth or viability

Compound	assay	setting	CC50 [µM]
CN1CCN(c2cccc(-c3ccc4ncnc(Nc5ccc([N+](=O)[O-])c(C(F)(F)F)c5)c4c3)c2)CC1	MTT	48 h	34
CO[C@H]1/C=C/O[C@@]2(C)Oc3c(C)c(O)c4c(c3C2=O)C2=NC3(CCN(CC(C)C)CC3)NC2=C(NC(=O)/C(C)=C\C=C\[C@H](C)[C@H](O)[C@@H](C)[C@@H](O)[C@@H](C)[C@H](OC(C)=O)[C@@H]1C)C4=O	–	48 h	170
O=C(Nc1ccncc1)c1cc([N+](=O)[O-])ccc1Cl	ATP luminescence	72 h	18.1
N=C(CC(O)c1nc2ccccc2c2ccc(Cl)cc12)Nc1ccc(F)cc1 (centres unmarked)	neutral red	24 h	> 25
O=[N+]([O-])c1ccc(Nc2ncnc3ccc(-c4cccc(N5CCOCC5)c4)cc23)cc1C(F)(F)F	MTT	48 h	> 40
CC(C)N(c1ccc(NC(=O)CN(C)c2ccccc2N2CCCC2=O)cc1)c1ccc(Cl)c(F)c1	ATP luminescence	48 h	> 40
N=C(CC(O)c1nc2ccccc2c2ccc(Br)cc12)Nc1ccc(F)cc1 (centres unmarked)	neutral red	24 h	> 25
Cc1ccc(Oc2ccc(NC(=O)CNc3ccccc3N3CCCCC3=O)cc2)cc1	ATP luminescence	48 h	15
Clc1ccc(Nc2ncnc3ccc(-c4cccc(N5CCOCC5)c4)cc23)cc1	MTT	48 h	18
O=C1C(O)=C([C@H]2CC[C@H](c3ccc(Cl)cc3)CC2)C(=O)c2ccccc21	ATP luminescence	72 h	9.67
CN1CCN(c2cccc(-c3ccc4ncnc(Nc5ccc(Cl)c(Cl)c5)c4c3)c2)CC1	MTT	48 h	14
CC(C)N(c1ccc(Cl)c(F)c1)c1ccc(NC(=O)CN(C)c2ccccc2N2CCCC2=O)c(F)c1	ATP luminescence	48 h	> 40
FC(F)(F)c1cc(Nc2ncnc3ccc(-c4cccc(N5CCOCC5)c4)cc23)ccc1Cl	MTT	48 h	29
Cc1ccc(N(C)c2ccc(NC(=O)CN(C)c3cccnc3N3CCCC3=O)cc2)cc1	ATP luminescence	48 h	> 40
N=C(CC(O)c1nc2cc(F)ccc2c2ccc(F)cc12)Nc1ccc(F)cc1 (centres unmarked)	neutral red	24 h	19.4
O=C(CNc1ccccc1N1CCCC1=O)Nc1ccc(Oc2cccc(Cl)c2)cc1	ATP luminescence	48 h	> 40
CC(=O)[C@]1(O)Cc2c(O)c3c(c(O)c2[C@@H](O[C@H]2C[C@H](N)[C@H](O)[C@H](C)O2)C1)C(=O)c1ccccc1C3=O	ATP luminescence	72 h	0.14
